# Results collected from several papers.
# Lines come from different studies, so protocols differ.
# Target: Leukocyte tyrosine kinase receptor (LTK, Homo sapiens, UniProt P29376)
SMILES,test,setting,quantity,result
O=C(Nc1cnc(Oc2ccc(F)cc2)nc1)N1CCc2ncccc2[C@@H]1c1ccc(F)cc1,"cell-free assay, competition with immobilised ligand",1 µM,remaining binding,93%
CC/C(=N\NC(=O)NCc1cccc(O)c1)c1ccc(O)c(C)c1O,"enzyme activity, inhibitor",0.1 µM,inhibition,-1.4%
COc1cc(Cl)c(C(=O)N[C@@H](CN[C@H]2CC[C@@H](N)CC2)Cc2ccc(C#N)cc2)cc1-c1ccc(CN[C@H](C)c2ccc(C)cc2)o1,"enzyme activity, inhibitor",1 µM,remaining activity,94%
COc1cc2ncnc(Nc3ccc(Oc4ccccc4)c(C)c3C)c2cc1OC,"enzyme activity, inhibitor",1 µM,inhibition,-2%
COCCOc1nc(-c2ccc(Cl)nc2)nc2c1CN(C(=O)c1ncn3ccccc13)CC2,"cell-free assay, competition with immobilised ligand",0.1 µM,remaining binding,100%
COc1cc2nccc(Oc3ccc(NC(=O)c4c5n(n(-c6ccc(F)cc6)c4=O)CCCC5)cc3)c2cc1OC,"enzyme activity, inhibitor",0.1 µM,inhibition,-10%
Nc1ncnc2occ(-c3ccc(NC(=O)Nc4cc(C(F)(F)F)ccc4F)cc3)c12,"enzyme activity, inhibitor",20 µM,remaining activity,1.6%
Cc1ccc(NC(=O)c2ccc(C)c(C(F)(F)F)c2)cc1C#Cc1nn(C2CCC(O)CC2)c2ncnc(N)c12 (stereo not shown),cell-free assay,10 µM,remaining signal,73%
Cc1noc([C@H]2C[C@@H](c3ccc(C(F)(F)F)cc3)CN(C(=O)N3CCS(=O)(=O)C3)C2)n1,"cell-free assay, competition with immobilised ligand",1 µM,remaining binding,100%
Cc1sc(C(=O)NC2COC2)cc1-n1cc(NC(=O)Nc2c(F)cccc2Cl)cn1,"enzyme activity, inhibitor",10 µM,remaining activity,114%
Cc1cc(NC(=O)c2cccc3cc(-c4cccc5[nH]nc(N)c45)ccc23)ccc1F,"enzyme activity, inhibitor",0.1 µM,activity vs control,96%
Cc1ccc(C(=O)Nc2ccc(CN3CCN(C)CC3)c(C(F)(F)F)c2)cc1C#Cc1cnc2cccnn12,cell-free assay,23.5 nM,remaining signal,82%
O=C(Nc1cnn(-c2csc(C(=O)NC3COC3)c2)c1)Nc1c(F)cccc1Cl,"enzyme activity, inhibitor",5 µM,remaining activity,92.2%
COc1cc2ncnc(Nc3ccc(Oc4ccccc4)cc3C)c2cc1OC,"enzyme activity, inhibitor",1 µM,inhibition,-5%
O=C(O)[C@H]1[C@H](Cn2nnc3ccccc3c2=O)CC[C@@H]1C(=O)c1ccc(OCCC2CCOCC2)cc1,"cell-free assay, competition with immobilised ligand",1 µM,remaining binding,100%
Cc1ccc(C(=O)NCc2ccsc2)cc1C#Cc1cn(C(C)C)c2ncnc(N)c12,"enzyme activity, inhibitor",1 µM,activity vs control,95%
Cc1cnc(NC2CCOCC2)nc1-n1cnc(C(=O)NC(CN)c2cc(F)cc(Cl)c2)c1 (stereo not shown),"enzyme activity, inhibitor, radiometric",1 µM,remaining activity,103%
CCCS(=O)(=O)Nc1ccc(F)c(C(=O)c2c[nH]c3ncc(-c4ccc(Cl)cc4)cc23)c1F,"enzyme activity, inhibitor",1 µM,inhibition,< 10%
CC(C)(O)[C@H]1CC[C@H](Nc2ccc3ncc(-c4cccc(C(F)(F)F)c4)n3n2)CC1,"enzyme activity, inhibitor",1 µM,remaining activity,70.5%
